Measurements published in ChEMBL document CHEMBL1255514, “Discovery of 8-azabicyclo[3.2.1]octan-3-yloxy-benzamides as selective antagonists of the kappa opioid receptor. Part 1” (Bioorg Med Chem Lett, 2010).

How the values were obtained:
[1] = target: T1, Kappa-type opioid receptor (Homo sapiens, UniProt P41145); test: Antagonist activity at human kappa opioid receptor assessed as inhibition of dynorphin A-induced [35S]GTPgammaS binding; type: functional
Mu-type opioid receptor = Mu-type opioid receptor (Homo sapiens, UniProt P35372); test: Antagonist activity at human mu opioid receptor assessed as inhibition of DAMGO-stimulated [35S]GTPgammaS binding; type: functional
[2] = target: Delta-type opioid receptor (Homo sapiens, UniProt P41143); test: Antagonist activity at human delta opioid receptor assessed as inhibition of SNC80-stimulated [35S]GTPgammaS binding; type: functional
[3] = target: T1, Kappa-type opioid receptor; test: Binding affinity to kappa opioid receptor
[4] = Apparent permeability from apical to basolateral side of MDCK cells expressing MDR1; type: ADME, cell-based, Canis lupus familiaris; settings: dog
Method in brief: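 MDCK cells stably expressing human MDR1 P-glycoprotein grown as monolayer; apical-to-basolateral transport rate reported in nm/s.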

[5] = Intrinsic clearance in human liver microsomes; type: ADME, Microsome
Method in brief: (§1)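 Standard liver microsomal stability protocol using human or rat liver microsomes; intrinsic clearance expressed per mg microsomal protein per minute.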

[6] = Intrinsic clearance in rat liver microsomes; type: ADME, Microsome; method in brief: as §1
Plasma = test: Fraction unbound in rat plasma; type: ADME, cell-free
[7] = target: Voltage-gated inwardly rectifying potassium channel KCNH2 (Homo sapiens, UniProt Q12809)
[8] = Clearance in Sprague-Dawley rat at 2 umol/kg, iv; type: ADME, organism-based; settings: in vivo
[9] = Half life in Sprague-Dawley rat at 2 umol/kg, iv; type: ADME, organism-based; settings: in vivo
[10] = Volume of distribution at steady state in Sprague-Dawley rat at 2 umol/kg, iv; type: ADME, organism-based; settings: in vivo, read-out: Vdss
[11] = Oral bioavailability in Sprague-Dawley rat at 6 umol/kg, po; type: ADME, organism-based; settings: in vivo
[12] = Ratio of drug level in brain to plasma in Sprague-Dawley rat at 5 umol/kg, iv; type: ADME, organism-based; settings: brain and plasma, read-out: BPR
Method in brief: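 Total brain and plasma concentrations measured 2 h after a 5 µmol/kg intravenous infusion in rats; brain/plasma ratio calculated.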

Rattus norvegicus = test: Antidiuretic activity against U50488-induced diuresis in sc dosed Sprague-Dawley rat; type: functional; settings: Urine, read-out: ID50 (the source's name)

Sequence of Delta-type opioid receptor (P41143 whole entry): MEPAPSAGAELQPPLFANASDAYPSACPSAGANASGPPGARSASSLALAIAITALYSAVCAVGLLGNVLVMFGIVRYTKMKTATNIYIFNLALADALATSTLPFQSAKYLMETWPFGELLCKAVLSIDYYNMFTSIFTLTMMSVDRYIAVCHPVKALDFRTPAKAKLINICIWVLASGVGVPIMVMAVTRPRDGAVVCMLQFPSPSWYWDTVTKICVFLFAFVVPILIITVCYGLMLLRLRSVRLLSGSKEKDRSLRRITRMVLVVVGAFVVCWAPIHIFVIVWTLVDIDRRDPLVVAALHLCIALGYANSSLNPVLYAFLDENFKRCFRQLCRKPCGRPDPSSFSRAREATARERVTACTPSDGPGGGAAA
Sequence of Voltage-gated inwardly rectifying potassium channel KCNH2 (Q12809 whole entry): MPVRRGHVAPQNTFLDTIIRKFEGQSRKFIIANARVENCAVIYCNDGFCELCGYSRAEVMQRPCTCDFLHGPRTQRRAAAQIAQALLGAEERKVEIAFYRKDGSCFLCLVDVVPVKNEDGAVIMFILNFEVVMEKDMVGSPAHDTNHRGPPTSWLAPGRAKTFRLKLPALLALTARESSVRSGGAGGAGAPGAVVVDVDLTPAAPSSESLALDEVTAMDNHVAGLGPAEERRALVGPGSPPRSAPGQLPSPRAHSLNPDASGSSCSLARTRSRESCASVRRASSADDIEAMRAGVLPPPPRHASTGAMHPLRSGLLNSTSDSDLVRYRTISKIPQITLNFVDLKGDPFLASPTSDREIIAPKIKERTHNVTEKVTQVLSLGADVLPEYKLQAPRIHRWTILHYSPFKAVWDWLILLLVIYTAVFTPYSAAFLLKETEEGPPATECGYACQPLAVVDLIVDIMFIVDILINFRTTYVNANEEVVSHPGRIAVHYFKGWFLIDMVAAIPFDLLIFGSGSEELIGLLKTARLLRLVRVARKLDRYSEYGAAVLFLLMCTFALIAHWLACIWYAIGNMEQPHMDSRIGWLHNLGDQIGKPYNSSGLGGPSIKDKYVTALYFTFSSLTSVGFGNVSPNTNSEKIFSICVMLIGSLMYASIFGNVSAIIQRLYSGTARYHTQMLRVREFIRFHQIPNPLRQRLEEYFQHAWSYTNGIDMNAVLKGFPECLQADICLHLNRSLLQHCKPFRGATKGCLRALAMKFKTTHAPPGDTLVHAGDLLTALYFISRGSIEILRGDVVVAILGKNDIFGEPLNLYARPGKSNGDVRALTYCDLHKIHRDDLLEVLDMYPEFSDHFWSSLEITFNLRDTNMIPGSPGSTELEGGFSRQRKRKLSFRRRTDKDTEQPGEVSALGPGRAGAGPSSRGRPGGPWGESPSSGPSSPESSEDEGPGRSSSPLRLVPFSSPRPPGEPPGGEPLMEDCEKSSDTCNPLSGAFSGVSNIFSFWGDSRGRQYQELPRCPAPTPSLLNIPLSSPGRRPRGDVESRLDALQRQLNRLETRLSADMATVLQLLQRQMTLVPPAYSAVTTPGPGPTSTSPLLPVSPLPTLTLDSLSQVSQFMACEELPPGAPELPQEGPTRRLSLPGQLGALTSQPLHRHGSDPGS
Sequence of Mu-type opioid receptor (P35372 whole entry): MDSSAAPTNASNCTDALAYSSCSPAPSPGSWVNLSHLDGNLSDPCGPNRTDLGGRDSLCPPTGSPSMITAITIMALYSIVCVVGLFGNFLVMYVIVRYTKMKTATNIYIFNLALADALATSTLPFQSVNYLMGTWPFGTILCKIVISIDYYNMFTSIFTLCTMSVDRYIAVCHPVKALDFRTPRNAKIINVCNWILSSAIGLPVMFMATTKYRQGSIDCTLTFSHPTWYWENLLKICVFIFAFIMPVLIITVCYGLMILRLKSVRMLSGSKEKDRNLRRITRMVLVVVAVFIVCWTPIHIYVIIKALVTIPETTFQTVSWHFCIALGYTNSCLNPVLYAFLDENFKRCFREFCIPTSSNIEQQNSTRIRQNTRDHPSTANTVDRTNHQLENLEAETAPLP
T1 sequence (P41145 whole entry): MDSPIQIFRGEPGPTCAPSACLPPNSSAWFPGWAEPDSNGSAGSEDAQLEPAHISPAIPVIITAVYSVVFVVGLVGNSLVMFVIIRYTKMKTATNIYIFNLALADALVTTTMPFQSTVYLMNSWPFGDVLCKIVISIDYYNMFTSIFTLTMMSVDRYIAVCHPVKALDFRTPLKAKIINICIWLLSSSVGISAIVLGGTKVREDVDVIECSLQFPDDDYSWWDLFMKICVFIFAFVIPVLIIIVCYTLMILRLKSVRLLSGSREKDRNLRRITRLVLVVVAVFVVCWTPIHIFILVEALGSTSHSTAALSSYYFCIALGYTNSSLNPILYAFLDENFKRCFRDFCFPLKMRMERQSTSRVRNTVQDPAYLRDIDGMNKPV

Structure (SMILES)	IC50 [1] [µM]	IC50 (Mu-type opioid receptor) [µM]	IC50 [2] [µM]	further results
CC(C)[C@@H](CN1CC[C@@](C)(c2cccc(O)c2)[C@@H](C)C1)NC(=O)[C@H]1Cc2ccccc2CN1	0.0005	0.041	1.28	Ki [3]: 0.0003 µM
Cc1ccc(CN2[C@@H]3CC[C@H]2C[C@H](Oc2cccc(C(N)=O)c2)C3)o1	0.386	10.9	22	–
NC(=O)c1cccc(OC2CCN(CC3CC3)CC2)c1	28.2	–	–	Ki [3]: 0.146 µM
C[C@H](c1ccccc1)N1[C@@H]2CC[C@H]1C[C@H](Oc1cccc(C(N)=O)c1)C2	0.683	> 24.4	–	–
C[C@@H](c1ccccc1)N1[C@@H]2CC[C@H]1C[C@H](Oc1cccc(C(N)=O)c1)C2	20.5	> 30	–	–
O=C(Nc1cccc(NC(=O)c2cccc(N3CCOCC3)c2)c1)c1cccc(OC2CCN(CC3CC3)CC2)c1	0.077	> 30	> 30	Papp A→B [4]: < 1 ×10⁻⁶ cm/s; Ki [3]: 0.0005 µM
Cc1ccc([C@@H](C)N2[C@@H]3CC[C@H]2C[C@H](Oc2cccc(C(N)=O)c2)C3)s1	0.111	–	–	–
COc1cccc([C@@H](C)N2[C@@H]3CC[C@H]2C[C@H](Oc2cccc(C(N)=O)c2)C3)c1	0.046	1.05	–	–
NC(=O)c1cccc(OC2CCN(Cc3ccccc3)CC2)c1	0.585	> 30	> 30	Ki [3]: 0.075 µM
Cc1ccc([C@@H](C)N2[C@@H]3CC[C@H]2C[C@H](Oc2cccc(C(N)=O)c2)C3)cn1	–	–	–	microsomal CLint [5]: < 4 µL/min/mg; microsomal CLint [6]: 14 µL/min/mg; Papp A→B [4]: 9.1 ×10⁻⁶ cm/s; PPB (Plasma): 81%
C[C@H](c1ccnc(Cl)c1)N1[C@@H]2CC[C@H]1C[C@H](Oc1cccc(C(N)=O)c1)C2	0.307	22.9	–	–
NC(=O)c1cccc(O[C@@H]2C[C@H]3CC[C@@H](C2)N3Cc2cccs2)c1	0.215	9.36	> 30	IC50 [7]: 0.43 µM
Cc1ccc(CN2[C@@H]3CC[C@H]2C[C@H](Oc2cccc(C(N)=O)c2)C3)s1	–	–	–	microsomal CLint [5]: 31 µL/min/mg; microsomal CLint [6]: 379 µL/min/mg; Papp A→B [4]: 13 ×10⁻⁶ cm/s; PPB (Plasma): 50%; clearance [8]: 113 mL/min/kg; half-life [9]: 1 h; Vd [10]: 5.1 L/kg; bioavailability [11]: 1.7%; Kp [12]: 4; ED50 (Rattus norvegicus): 0.006 µmol/kg
NC(=O)c1cccc(O[C@@H]2C[C@H]3CC[C@@H](C2)N3CCc2ccccc2)c1	0.754	0.424	2.15	–
NC(=O)c1cccc(O[C@@H]2C[C@H]3CC[C@@H](C2)N3CCCc2ccccc2)c1	0.342	0.659	4	–
Cc1ccc(CN2[C@@H]3CC[C@H]2C[C@H](Oc2cccc(C(N)=O)c2)C3)cc1	0.049	0.482	10.9	–
Cc1ccccc1CN1[C@@H]2CC[C@H]1C[C@H](Oc1cccc(C(N)=O)c1)C2	–	17.6	> 30	–
NC(=O)c1cccc(O[C@@H]2C[C@H]3CC[C@@H](C2)N3Cc2ccncc2)c1	–	–	> 24.7	–

Structure (SMILES)	IC50 [1] [µM]	IC50 (Mu-type opioid receptor) [µM]	IC50 [2] [µM]	further results
NC(=O)c1cccc(O[C@@H]2C[C@H]3CC[C@@H](C2)N3Cc2cccnc2)c1	0.431	2.89	> 21.9	–
NC(=O)c1cccc(O[C@@H]2C[C@H]3CC[C@@H](C2)N3Cc2ccccn2)c1	3.16	19	> 30	IC50 [7]: 1.9 µM
CN1[C@@H]2CC[C@H]1C[C@H](Oc1cccc(C(N)=O)c1)C2	12.6	–	–	–
NC(=O)c1cccc(O[C@@H]2C[C@H]3CC[C@@H](C2)N3CC2CC2)c1	6.69	> 30	> 30	–
NC(=O)c1cccc(O[C@@H]2C[C@H]3CC[C@@H](C2)N3CC2CCCCC2)c1	–	–	–	microsomal CLint [5]: < 4 µL/min/mg; microsomal CLint [6]: 196 µL/min/mg; Papp A→B [4]: 8.3 ×10⁻⁶ cm/s; clearance [8]: 184 mL/min/kg; half-life [9]: 1 h; Vd [10]: 9.5 L/kg; bioavailability [11]: 1.8%; Kp [12]: 5
NC(=O)c1cccc(O[C@@H]2C[C@H]3CC[C@@H](C2)N3Cc2ccc3c(c2)OCO3)c1	0.011	0.307	4.84	–
CS(=O)(=O)Cc1ccc(CN2[C@@H]3CC[C@H]2C[C@H](Oc2cccc(C(N)=O)c2)C3)cc1	0.039	0.576	5.39	–
Cn1cc(CN2[C@@H]3CC[C@H]2C[C@H](Oc2cccc(C(N)=O)c2)C3)cn1	0.524	9.43	> 27.3	–
NC(=O)c1cccc(O[C@@H]2C[C@H]3CC[C@@H](C2)N3CC(=O)N2CCCC2)c1	3.41	21.1	> 30	IC50 [7]: > 33 µM
NC(=O)c1cccc(O[C@@H]2C[C@H]3CC[C@@H](C2)N3CC(=O)Nc2ccccc2)c1	0.345	0.253	2.67	IC50 [7]: 0.72 µM
CC(c1ccccc1)N1[C@@H]2CC[C@H]1C[C@H](Oc1cccc(C(N)=O)c1)C2 (stereo partly specified)	1	19.8	–	–
Cc1ccc(C(C)N2[C@@H]3CC[C@H]2C[C@H](Oc2cccc(C(N)=O)c2)C3)s1 (stereo partly specified)	0.355	–	–	–
Cc1ccccc1C(C)N1[C@@H]2CC[C@H]1C[C@H](Oc1cccc(C(N)=O)c1)C2 (stereo partly specified)	0.846	16.8	–	–
NC(=O)c1cccc(O[C@@H]2C[C@H]3CC[C@@H](C2)N3C2CCCc3ccccc32)c1 (stereo partly specified)	2.19	22.7	–	–
NC(=O)c1cccc(O[C@@H]2C[C@H]3CC[C@@H](C2)N3C2CCCCC2)c1	1.13	9.41	–	–
CC(C)(c1ccccc1)N1[C@@H]2CC[C@H]1C[C@H](Oc1cccc(C(N)=O)c1)C2	13.3	–	–	–
NC(=O)c1cccc(O[C@@H]2C[C@H]3CC[C@@H](C2)N3C2(c3ccccc3)CC2)c1	24.2	> 30	–	–
CC(c1ccncc1)N1[C@@H]2CC[C@H]1C[C@H](Oc1cccc(C(N)=O)c1)C2 (stereo partly specified)	–	> 30	–	–
